Source: PubChem BioAssay
Hits are enriched below; roughly 12% of the tested compounds scored in any of these assays.
WT yeast gro inh: growth inhibition of WT yeast, mitochondrial fusion screen | mitochondrial fusion phenotypic screen, WT strain | inhibition, % at 10 µM | actives 2.1% (n = 190,000); in the data active = inhibition above about 58%; tested in S. cerevisiae
Cl transport mod: modulators of human KCC2 chloride dependent transport | Q9H2X9 | KCC2 cells, thallium flux FluoZin-2 fluorescence | B-score of Tl+ flux slope (higher = more flux/activation; lower = inhibition) at 10 µM | actives 2.2% (n = 190,000) | AID 1456;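 active = thallium flux slope and its plate-corrected score both differing from the plate sample mean at a set confidence after two filtering rounds, in either direction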;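 note: slope of fluorescence scaled to starting intensity during 10 to 20 s after thallium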
ROMK mod: modulators of human ROMK potassium channel. AID 1918. Tet-inducible ROMK, thallium flux fluorescence; actives lie on both sides. P48048. B-score at 10 µM. actives 2% (n = 130,000);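 active = signal ratio slope over the read window, or its plate-corrected B-score, at least 3 SD from the plate mean, either direction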;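 note: B-score of the F/F0 ratio slope over 7 to 12 s after thallium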
Target sequence (P48048 whole entry, looked up): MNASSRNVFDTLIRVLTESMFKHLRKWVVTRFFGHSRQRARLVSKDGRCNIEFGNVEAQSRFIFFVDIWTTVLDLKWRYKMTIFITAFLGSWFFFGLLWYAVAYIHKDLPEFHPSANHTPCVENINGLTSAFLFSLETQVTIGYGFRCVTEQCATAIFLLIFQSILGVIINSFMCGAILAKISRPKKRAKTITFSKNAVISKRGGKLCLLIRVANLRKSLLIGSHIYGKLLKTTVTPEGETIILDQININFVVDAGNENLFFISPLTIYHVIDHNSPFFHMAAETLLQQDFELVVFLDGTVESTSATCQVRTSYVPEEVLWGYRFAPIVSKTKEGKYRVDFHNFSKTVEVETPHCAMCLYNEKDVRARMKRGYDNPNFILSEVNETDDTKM
Diaphorase inh: diaphorase inhibition or chemical oxidation counter-screen | actives 0.69% (n = 190,000) | inhibition, % at 20 µM | diaphorase resazurin-to-resorufin fluorescence, NADH, 16 min; bacterial (C. kluyveri) enzyme, not human;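 active = primary screen inhibition at 20 µM above a set limit, cut at about 50% in these data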;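 note: plate controls were DMSO with full reaction for no effect and wells lacking NADH for full effect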
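System: Bacterial diaphorase enzyme (C. kluyveri) | Incubation: 16-min room-temperature incubation before reading | Benchmarks: No-NADH positive control and DMSO neutral control | Measured by: Resorufin fluorescence 544/590 nm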
L major viab: Leishmania major promastigote growth inhibition. Leishmania major promastigotes, resazurin fluorescence viability. AID 1063. inhibition, % at 10 µM. actives 9% (n = 200,000); in the data active = inhibition above about 50%;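 note: promastigotes grown with compound for 44 hours at 28 °C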
Diaph act CS: activates diaphorase or chemically reduces, flagging diaphorase assay artifacts; Diaphorase/resazurin coupled assay, resorufin fluorescence, 16 min; hits give high values; 1 = vehicle wells, 0 = NADH-free wells; activation factor at 20 µM; actives 0.005% (n = 190,000); AID 1229;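 active = diaphorase activity raised at least twofold by the compound at 20 µM; inactive = activation factor below 2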
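Test system: Clostridium kluyveri diaphorase, purified enzyme; input: enzyme 0.07 U/mL final; buffer or medium: 50 mM HEPES pH 7.4 with 4.542 mM MgCl2, 0.005% Tween 20; also added: 0.114 mM NADH and 0.1 mM resazurin, final amounts; schedule: 16 min enzyme reaction, ambient temperature; technique: fluorescence of resorufin, 544 nm excitation, 590 nm emission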
ROMK hit retest: confirmation of human ROMK potassium channel modulators; normalized thallium flux (F/F0 slope) at 10 µM; ROMK thallium flux, fluorescence ratio; hits give low values; AID 1917; actives 54% (n = 3,000); shares compounds with ROMK mod;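 active = Flux at 10 µM at least 3 SD below or above vehicle control mean in one or both replicates; inconclusive = no clear call, values can overlap the other calls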
An asterisk follows results filed as active; i = inactive; ? = inconclusive; . = not tested or not shown.

SMILES | WT yeast gro inh | Cl transport mod | ROMK mod | Diaphorase inh | L major viab | Diaph act CS | ROMK hit retest
CCC(C)(C(=O)NC1CCCC1)N(C(=O)c1ccccn1)c1ccc(C)cc1 (stereo not given) | -3 | 0.25 | 0.54 | 11 | 9 | 0.9 | .
Cc1ccc(-c2nn3c(C)nnc3s2)cc1NCc1c(F)cccc1Cl | 10 | -0.36 | . | 10 | 6 | 0.9 | 0.075
CCCCCN1N=C(C)CC1=O | 2 | 1.5 | 2.7* | 2 | 9 | 1 | 0.079
OCCC1CN(Cc2nc(-c3ccc(F)cc3)cs2)CCN1CCc1ccccc1 (stereo not given) | -14 | -2.8 | -3.9* | 20 | 85* | 0.8 | 0.054*
O=c1c2ccccc2ncn1-c1ccc(Cl)cc1Cl | . | -0.43 | . | . | . | . | .
Cc1sc(N2C(=O)C3C4C=CC(C4)C3C2=O)c(C#N)c1C (stereo not given) | -11 | -0.76 | . | 10 | -6 | 0.9 | .
Cc1noc(C)c1COc1ccc(CC(=O)NCc2ccccc2)cc1 | -1 | 0.12 | 3.1* | 12 | 7 | 0.9 | 0.1*
CC(/C=C/c1cccs1)=C\C(=O)O | 15 | 0.23 | . | -21 | -2 | 1.2 | .
CCOCCCNC(=O)CN(c1cc([N+](=O)[O-])ccc1OC)S(C)(=O)=O | -14 | 0.34 | -0.18 | 6 | -1 | 0.9 | .
Cc1ccc(C(=O)Nc2ccc3c(c2)CCC3)cc1S(=O)(=O)N1CCOCC1 | 11 | -2.3 | -1.6 | 12 | 24 | 0.9 | .
O=C(c1ccncc1)c1ccc(N2CCN(C3CC(=O)N(Cc4cccs4)C3=O)CC2)cc1 (stereo not given) | -11 | -1.7 | . | 14 | 18 | 0.9 | 0.06*
CSCCC(NS(=O)(=O)c1ccc(Cl)c(Cl)c1)C(=O)O (stereo not given) | -5 | -0.031 | 0.58 | 5 | -7 | 1 | .
COc1cc2c(cc1OC)-c1c(OC)c(OC)cc3ccnc(c13)C2=O | 14 | -2.3 | -3.4* | 40 | 63* | 0.6 | 0.054*
COc1ccc(OC)c(CN2CCN(CCc3ccccc3)C(CCO)C2)c1 (stereo not given) | 6 | . | . | 7 | 10 | 0.9 | .
Cc1cc(C)nc(-n2ncc3c2CC(c2ccccc2)CC3=O)n1 (stereo not given) | -8 | -0.03 | . | 15 | -4 | 0.9 | .
O=C(CCN1C(=O)c2ccccc2C1=O)Nc1ccc(S(=O)(=O)N2CCOCC2)cc1 | -5 | -0.38 | . | 18 | -8 | 0.8 | .
CCOC(=O)C1=C(N)OC2=C(C(=O)CC(C)(C)C2)C1c1ccoc1 (stereo not given) | -4 | . | -0.099 | 15 | -5 | 0.8 | .
COC(=O)c1scc(C)c1NC(=O)C1CCCCC1 | 4 | 0.82 | . | 16 | 19 | 0.8 | .
CC(=O)c1cc2c(cc1NS(=O)(=O)c1ccc(F)cc1)OCO2 | -9 | -0.41 | -0.087 | 20 | -4 | 0.8 | .
CCOC(=O)c1[nH]c2ccccc2c1NC(=S)Nc1cccc(C)c1 | -9 | 1.8 | -0.14 | 16 | -6 | 0.8 | 0.077
Cc1oc(-c2ccc(F)cc2)cc1-c1nn2c(-c3ccco3)nnc2s1 | . | -0.49 | . | . | -4 | . | .
Cc1ccc(S(=O)(=O)N2CCCCC2)cc1NC(=O)CSc1nccn1C | -1 | 0.43 | -1.3 | 5 | 1 | 0.9 | .
CCOC(=O)COc1cccc2c(=O)n(CC(=O)NCc3ccc(F)cc3)ccc12 | . | -0.031 | 3.1* | . | . | . | 0.092
COc1ccc(NC(=O)CC2C(=O)N(c3ccc(F)cc3)C(=S)N2NC(=O)c2ccc(Cl)cc2)cc1 (stereo not given) | -1 | -1.4 | -1.2 | 4 | 3 | 1 | .
COc1ccc(CNC(=O)COC(=O)c2cncc(Br)c2)cc1 | -3 | -0.96 | 0.073 | 2 | -9 | 1 | 0.077
SMILES | WT yeast gro inh | Cl transport mod | ROMK mod | Diaphorase inh | L major viab | Diaph act CS | ROMK hit retest
CC(C(=O)N1CCN(c2ccc([N+](=O)[O-])cc2)CC1)N1C(=O)C2CC=CCC2C1=O (stereo not given) | -1 | 0.34 | 0.67 | 27 | 3 | 0.7 | .
CCOC(=O)c1cc2c(=O)[nH]ccc2nc1C(F)(F)F | . | -0.12 | . | . | . | . | .
COc1cc(NC(=O)C2CCN(S(=O)(=O)c3ccc(Cl)cc3)CC2)ccc1-n1cnnn1 | -21 | 0.02 | . | 14 | -1 | 0.9 | 0.053*
COc1ccc(CCNC(=O)CN(c2cccc([N+](=O)[O-])c2)S(C)(=O)=O)cc1OC | 15 | 0.047 | -0.047 | 7 | 5 | 0.9 | 0.082
O=C(O)c1ccc(NC2=C/C(=N/S(=O)(=O)c3ccccc3)c3ccccc3C2=O)cc1 | 48 | -0.5 | -3.4* | -43 | 100* | 1.4 | 0.052*
Cc1cc(C(=O)CSc2ccc3c(c2)OCCO3)c(C)n1C1CC1 | -3 | -0.76 | -0.79 | 10 | 5 | 0.9 | .
COCCNC(=O)C(c1cccnc1)N(Cc1ccc(C)cc1)C(=O)Cn1nnc2ccccc21 (stereo not given) | -11 | -0.95 | 0.045 | 6 | 4 | 0.9 | .
Cc1cc(/C=C2\SC(=Nc3ccc(F)cc3)NC2=O)c(C)n1-c1ccc(S(N)(=O)=O)cc1 | -1 | -0.2 | 3.3* | 19 | 57* | 0.8 | 0.085
CC(=O)C(Cl)C(=O)Nc1ccccc1 (stereo not given) | -16 | 1.5 | -5.4* | -6 | 3 | 1.1 | 0.046*
O=C(CSc1nnnn1Cc1ccccc1)Nc1ccc2c(c1)OCO2 | -4 | -1.2 | . | 8 | -5 | 0.9 | .
O=S1(=O)CCC(N=Cc2cc(Br)ccc2O)C1 (stereo not given) | -2 | -0.49 | 1.6 | 16 | 15 | 0.8 | 0.1*
CCOC(=O)N1CCN(Cc2nc3c(c(=O)n(C)c(=O)n3C)n2CCCc2ccccc2)CC1 | 13 | . | . | 9 | 6 | 0.9 | .
CCCC(c1nnnn1C(C)(C)C)N1CCN(Cc2ccccc2OC)CC1 (stereo not given) | -4 | -0.51 | 0.077 | -14 | -2 | 1.1 | .
COc1ccc(CS(=O)(=O)/C(Cl)=C(/Cl)C(=O)Nc2ccc(OC)nc2)cc1 | 63* | 0.86 | -2.8* | 5 | 32 | 0.9 | ?
O=C1OC(c2cccs2)=N/C1=C\c1ccc(-c2cccc(Cl)c2)o1 | 0 | . | . | 21 | 2 | 0.8 | 0.052*
CCO[C@H]1OC(C(=O)NCc2ccccc2)=C[C@@H](c2ccccc2)[C@@H]1CCCO | 0 | 0.41 | . | 16 | 1 | 0.8 | .
CN(Cc1ccccc1)C(=O)c1ccccc1-c1ccccc1 | 12 | -0.21 | 0.75 | 6 | 13 | 0.9 | .
CCCc1[nH]nc2c1C(c1ccoc1)C(C#N)=C(N)O2 (stereo not given) | 3 | -1.1 | -3.7* | 3 | 21 | 1 | 0.052*
NC(=O)N/N=C/c1ccccc1OC(=O)c1ccccc1Br | -4 | 0.033 | -3.2* | 12 | -4 | 0.9 | 0.052*
COc1ccc(CNCCC(c2ccc(F)cc2)c2ccc(OC)cc2)cc1 (stereo not given) | 75 | -0.23 | -4.2* | -6 | 100* | 1.1 | 0.053*
